Measurements published in paper PMC6299426 (Theranostics, 2018).
Like-named read-outs stand apart in the source and are kept apart here. Marks after values point to notes of the source that are not given here. Values belong to the molecule of their own block, whether it stands above or below them.

Experiments:
[1] = tested on: D-amino acid oxidase (DAAO); assay: D-serine oxidation by pure DAAO in vitro; type: biochemical; settings: 89 μM, 15 min at 37 °C; control 13%
[2] = tested on: carboxylesterase of the gut microbiota; type: biochemical, SD rats; settings: without inhibitor 100%
Procedure, shortened: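 Carboxylesterase inhibitor BNPP (0.3, 0.9 or 3 mM) was added together with test compound (final 1 mg/mL) to pre-incubated pooled SD rat colon-content cultures. Incubation was anaerobic (N2) at 37 °C. Conversion was followed by C18 LC/MSn-IT-TOF.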

[3] = Identification of albiflorin metabolites in vivo; set-up: species or system ICR mice; settings: after albiflorin administration
Procedure, shortened: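 Fecal metabolites were profiled by LC/MSn-IT-TOF. Feces were extracted with methanol (1/10, g/mL) by ultrasound for 30 min and centrifuged 10 min at 21100 ×g; 20 μL of supernatant was injected. Separation used a C18 column (250 × 4.6 mm, 5 μm) with a water/0.5% formic acid–methanol gradient at 0.8 mL/min over 45 min. Brain was sampled 2 h after oral dosing at 14 mg/kg, with analytes quantified by HPLC-MS/MS.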

[4] = tested on: chronic stress-induced depression model rats; assay: Sugar preference test in chronic stress-induced depression model; type: in vivo, SD rats; settings: 14 mg/kg orally, 14 days
Procedure, shortened: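 SD rats were exposed to multiple alternating stressors for 8 weeks; there were 6 groups of 10, including an unstressed control. Treatment lasted 14 days, and PGF rats stayed on antibiotics throughout. Sugar preference was tested on days 0 and 14. Data are mean ± standard deviation, analysed by two-way ANOVA and t-test.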

[5] = tested on: reserpine-induced acute depression model mice; assay: Body temperature in reserpine-induced acute depression model; type: in vivo, ICR mice; settings: 7 days, 4 h after reserpine, model 34.55±0.25
[6] = tested on: reserpine-induced acute depression model mice; assay: Degree of ptosis in reserpine-induced acute depression model; type: in vivo, ICR mice; settings: 7 days, 1 h after reserpine, scale 0-4, model 2.7
[7] = tested on: reserpine-induced acute depression model mice; assay: Tail suspension test in reserpine-induced acute depression model; type: in vivo, ICR mice; settings: model group 140.6 ± 13.6 s
[8] = tested on: reserpine-induced acute depression model mice; assay: Out-circle rate in reserpine-induced acute depression model; type: in vivo, ICR mice; settings: 7 days, in 15 s, model 20.0
[9] = target: D-amino acid oxidase (DAAO) (Mus musculus, UniProt P18894); assay: DAAO activity in mouse brain homogenate; type: biochemical, ICR mice; settings: 5 and 10 μg/mL, 30 min at 37 °C
Procedure, shortened: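 Brains from ten ICR mice, killed by cervical dislocation, were rinsed in saline, blotted, weighed and homogenized in 2 volumes (v/w) saline. Test compounds at final 5 or 10 μg/mL were added and incubated 30 min at 37 °C. DAAO activity was measured by ELISA kit.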

D-amino acid oxidase (DAAO) (Mus musculus, UniProt P18894), sequence (P18894 whole entry): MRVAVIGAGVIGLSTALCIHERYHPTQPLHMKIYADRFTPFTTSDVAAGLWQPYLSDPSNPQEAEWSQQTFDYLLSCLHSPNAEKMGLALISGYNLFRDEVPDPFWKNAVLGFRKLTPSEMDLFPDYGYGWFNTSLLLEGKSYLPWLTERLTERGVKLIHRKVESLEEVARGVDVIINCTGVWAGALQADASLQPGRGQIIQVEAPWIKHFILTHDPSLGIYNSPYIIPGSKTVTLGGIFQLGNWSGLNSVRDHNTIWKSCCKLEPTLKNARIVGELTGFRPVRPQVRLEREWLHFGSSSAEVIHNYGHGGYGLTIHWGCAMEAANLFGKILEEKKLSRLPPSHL

Molecule: O=[N+]([O-])c1ccc(OP(=O)(O)Oc2ccc([N+](=O)[O-])cc2)cc1 [BNPP, bis-p-nitrophenyl phosphate]
Albiflorin conversion rate in presence of inhibitor ([2]; BNPP 0.3 mM): 82.7% | Albiflorin conversion rate in presence of inhibitor ([2]; BNPP 0.9 mM): 51.5% | Albiflorin conversion rate in presence of inhibitor ([2]; BNPP 3 mM): 11.3%

Molecule: O=C(O)c1ccccc1 [benzoic acid, Benzoic acid]
Where the metabolite was detected in mice [3]: detected in plasma, feces and brain | Sugar preference values vs depression group [4]: significantly higher | Body temperature ([5]; 14 mg/kg): 35.23±0.40 ºC | Mean score of ptosis ([6]; 14 mg/kg): 1.7 ^* | Immobility time in tail suspension test ([7]; 14 mg/kg for 7 days): 99.5 ± 10.1 s | D-serine in DAAO system (%) [1]: 32% | Rate of out-circle ([8]; 14 mg/kg): 70.0 ^* % | Activity of DAAO in brain homogenate [9]: significantly inhibit

Molecule: CNCCC(Oc1ccc(C(F)(F)F)cc1)c1ccccc1 (stereo not shown) [fluoxetine, reference compound]
Body temperature ([5]; 10 mg/kg): 35.31±0.26 ºC | Mean score of ptosis ([6]; 10 mg/kg): 1.4 ^* | Immobility time in tail suspension test ([7]; 10 mg/kg for 7 days): 76.0 ± 17.8 s | Rate of out-circle ([8]; 10 mg/kg): 60.0%

The next lines start with the values.

D-serine in DAAO system (%) [1]: 38%
Molecule: Cc1cc(C(=O)O)n[nH]1 [AS057278, reference compound]

Where the metabolite was detected in mice [3]: only detected in the feces
Molecule: dihydroxylalbiflorin [M2]

Where the metabolite was detected in mice [3]: only detected in the feces
Molecule: glucuronic acid-conjugated albiflorin [M3]

Where the metabolite was detected in mice [3]: only detected in the feces
Molecule: hydroxylalbiflorin [M1]
